Reference: ChEMBL document CHEMBL4428071 (J Med Chem, 2016)
Values after ≈ are worked out from the molar mass of the structure shown. Active and inactive are the calls of the source. The rule behind the calls is not given here.

Assays:
[1] = Solubility of the compound in PBS buffer at pH 7.4; assay type: physicochemical
Procedure, shortened: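 Solubility measured in PBS pH 7.4 and in pure water, reported as µg/mL.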

[2] = target: T1, Mast/stem cell growth factor receptor Kit (Homo sapiens, UniProt P10721, T670I); test: Inhibition of cKIT T670I mutant in human GIST-5R cells assessed as downregulation of ERK phosphorylation at T202/204 after 1 hr by Western blot analysis; assay type: cell-based
Procedure, shortened: (§1)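 GIST-T1 or GIST-5R cells in DMEM with 10% FBS were treated with serially diluted compound for 1 h. Cells were then lysed and analysed by western blotting.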

[3] = tested on: Mast/stem cell growth factor receptor Kit (Homo sapiens), P10721 [V559D,V654A]; test: Inhibition of TEL-fused cKIT V559D/V654A double mutant (unknown origin) expressed in mouse BA/F3 cells assessed as cell growth inhibition after 72 hrs by cell titer-glo assay; assay type: cell-based
Procedure, shortened: (§2)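 Cells seeded at 3000 per well and exposed to serial compound dilutions for 72 h. Viability read by CellTiter-Glo luminescence and normalised to DMSO controls; mean of three independent measurements. BaF3 lines kept IL-3-free in RPMI 1640/10% FBS after retroviral transduction and puromycin selection. GIST lines grown in DMEM/10% FBS.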

BaF3 [4] = test: Antiproliferative against mouse BA/F3 cells harboring TEL-fused cKIT T670I mutant allografted in nu/nu mouse assessed as tumor growth inhibition at 25 to 100 mg/kg, ip administered daily for 10 days by Ki-67 staining based microscopic analysis; assay type: functional, organism-based
Procedure, shortened: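 Tumours from BaF3-TEL-cKIT-T670I subcutaneous xenografts in nu/nu mice after 10 days of daily IP dosing (25–100 mg/kg/d). Sections underwent citrate pH 6.0 microwave antigen retrieval and casein block, then anti-Ki-67 mouse mAb 1:50 overnight at 4 °C. Detection with DAB and haematoxylin counterstain.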

[5] = target: T2, Mast/stem cell growth factor receptor Kit (Homo sapiens, UniProt P10721); test: Inhibition of wild type cKIT in human GIST-T1 cells assessed as cell growth inhibition after 72 hrs by cell titer-glo assay; assay type: cell-based
Procedure, shortened: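 GIST-T1 cells (cKIT wt) grown in DMEM with 10% FBS and 1% penicillin/streptomycin at 37 °C, 5% CO2. Viability read by CellTiter-Glo luminescence and normalized to DMSO controls. GI50 taken from the mean of three independent measurements.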

[6] = target: Macrophage colony-stimulating factor 1 receptor (Homo sapiens) (UniProt P07333); test: Inhibition of partial length human CSF1R expressed in bacterial expression system assessed as activity remaining at 1 uM by kinome scan assay
[7] = target: Proto-oncogene tyrosine-protein kinase receptor Ret (Homo sapiens) (UniProt P07949); test: Inhibition of TEL-fused partial length human RET expressed in mouse BA/F3 cells after 72 hrs by cell titer-glo assay; assay type: cell-based; procedure, shortened: as §2
[8] = target: T2, Mast/stem cell growth factor receptor Kit; test: Inhibition of wild type cKIT autophosphorylation at Y719 in human GIST-T1 cells at 100 nM after 1 hr by Western blot analysis; assay type: cell-based; procedure, shortened: as §1
[9] = target: T1, Mast/stem cell growth factor receptor Kit; test: Inhibition of cKIT T670I mutant autophosphorylation at Y823 in human GIST-5R cells at 0.1 to 3 uM after 1 hr by Western blot analysis; assay type: cell-based; procedure, shortened: as §1
[10] = MRT (0 to infinity) in Sprague-Dawley rat at 1 mg/kg, iv measured up to 8 hrs post dosing; assay type: ADME, organism-based; conditions: in vivo
Procedure, shortened: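 Male Sprague-Dawley rats, 8 weeks old, fasted overnight, dosed at 1 mg/kg iv from a 1 mg/mL stock in 5% DMSO/40% PEG400/55% saline. About 0.2 mL jugular blood taken into heparin at 1 min to 8 h. Plasma held at -80 °C until analysis. n = 3, mean reported.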

[11] = tested on: Mast/stem cell growth factor receptor Kit (Homo sapiens), P10721 [V559D,T670I]; test: Inhibition of TEL-fused cKIT T670I/V559D double mutant (unknown origin) expressed in mouse BA/F3 cells assessed as cell growth inhibition after 72 hrs by cell titer-glo assay; assay type: cell-based; procedure, shortened: as §2
BaF3 [12] = test: Induction of apoptosis in mouse BA/F3 cells harboring TEL-fused cKIT T670I mutant allografted in nu/nu mouse at 25 to 100 mg/kg, ip administered daily for 10 days by TUNEL staining based microscopic analysis; assay type: functional, organism-based
Procedure, shortened: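 Tumour sections from the daily-IP, 10-day BaF3-TEL-cKIT-T670I xenograft study were deparaffinised and digested with proteinase K for 15 min at RT. Peroxidase blocked in 3% H2O2/methanol. TdT reaction 1 h at 37 °C, converter-POD 30 min at 37 °C, DAB ~8 min, haematoxylin counterstain.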

BaF3 [13] = test: Antitumor activity against TEL-fused cKIT T670I mutant expressing mouse BA/F3 cells allografted in nu/nu mouse assessed as tumor growth inhibition at 50 mg/kg/day, ip administered daily for 10 days; assay type: functional; conditions: 240 h, read-out: TGI
Procedure, shortened: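 Female nu/nu mice, 5 weeks old at purchase, given 1 million BaF3-TEL-cKIT-T670I cells in PBS/Matrigel 1:1 subcutaneously on the right flank. At tumour volume 200–400 mm3, randomised into groups of 7 and dosed IP daily for 10 days (25, 50, 100 mg/kg/d or vehicle: 0.5% methylcellulose/0.4% Tween80 in water). Tumour volume (W2×L/2) and body weight recorded daily.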

[14] = Toxicity in nu/nu mouse xenografted with TEL-fused cKIT T670I mutant expressed in mouse BA/F3 cells assessed as body weight reduction at 25 to 100 mg/kg/day, ip after 10 days; assay type: organism-based; conditions: in vivo, 240 h
Procedure, shortened: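 Female nu/nu mice, 5 weeks old on purchase, injected subcutaneously in the right flank with 1×10^6 BaF3-TEL-cKIT-T670I cells in PBS/Matrigel 1:1. At 200–400 mm³ tumours, mice were randomized to 7 per group. They then got 25, 50 or 100 mg/kg/day ip or vehicle (0.5% methylcellulose/0.4% Tween80 in water) for 10 days. Body weight was recorded daily relative to initial weight.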

[15] = target: Receptor-type tyrosine-protein kinase FLT3 (Homo sapiens) (UniProt P36888); test: Inhibition of partial length human FLT3 expressed in bacterial expression system assessed as activity remaining at 1 uM by kinome scan assay
[16] = target: T2, Mast/stem cell growth factor receptor Kit; test: Inhibition of TEL-fused cKIT (unknown origin) expressed in mouse BA/F3 cells assessed as cell growth inhibition after 72 hrs by cell titer-glo assay; assay type: cell-based
[17] = target: Serine/threonine-protein kinase 10 (Homo sapiens) (UniProt O94804); test: Inhibition of partial length human LOK expressed in bacterial expression system assessed as activity remaining at 1 uM by kinome scan assay
Homo sapiens = species: Homo sapiens; test: Induction of apoptosis in human GIST5R cells assessed as increase in cleaved PARP levels after at 30 nM 24 hrs by Western blot analysis; assay type: functional, cell-based
Procedure, shortened: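 GIST-T1 or GIST-5R cells in DMEM with 10% FBS were exposed to serially diluted compound for 24 h. Apoptosis was assessed by western blot with PARP and GAPDH antibodies.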

T2 sequence (P10721 whole entry): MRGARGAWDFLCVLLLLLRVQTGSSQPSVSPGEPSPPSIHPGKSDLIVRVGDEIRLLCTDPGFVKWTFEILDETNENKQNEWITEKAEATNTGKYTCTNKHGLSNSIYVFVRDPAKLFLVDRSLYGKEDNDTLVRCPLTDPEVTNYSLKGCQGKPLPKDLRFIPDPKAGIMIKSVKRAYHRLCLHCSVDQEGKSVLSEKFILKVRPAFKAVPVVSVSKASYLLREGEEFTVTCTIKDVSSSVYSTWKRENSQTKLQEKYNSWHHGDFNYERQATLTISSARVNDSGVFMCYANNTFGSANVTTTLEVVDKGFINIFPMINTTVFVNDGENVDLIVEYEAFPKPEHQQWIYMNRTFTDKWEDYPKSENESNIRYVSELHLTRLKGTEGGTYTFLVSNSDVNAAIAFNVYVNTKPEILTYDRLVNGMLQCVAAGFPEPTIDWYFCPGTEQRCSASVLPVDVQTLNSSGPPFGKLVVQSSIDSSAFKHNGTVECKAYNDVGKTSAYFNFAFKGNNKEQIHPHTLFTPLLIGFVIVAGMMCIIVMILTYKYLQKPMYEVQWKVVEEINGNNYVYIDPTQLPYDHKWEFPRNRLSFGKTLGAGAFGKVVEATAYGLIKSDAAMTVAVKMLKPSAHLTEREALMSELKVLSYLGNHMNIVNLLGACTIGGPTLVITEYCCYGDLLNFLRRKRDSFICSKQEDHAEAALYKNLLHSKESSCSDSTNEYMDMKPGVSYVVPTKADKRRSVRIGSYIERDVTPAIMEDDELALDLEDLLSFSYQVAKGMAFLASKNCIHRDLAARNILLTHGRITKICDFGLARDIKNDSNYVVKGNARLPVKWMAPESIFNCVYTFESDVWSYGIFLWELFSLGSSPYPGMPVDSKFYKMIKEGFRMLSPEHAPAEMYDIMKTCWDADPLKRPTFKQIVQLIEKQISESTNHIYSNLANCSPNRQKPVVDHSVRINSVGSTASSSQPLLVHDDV
T1 sequence (P10721 26-976 T670I limits assumed): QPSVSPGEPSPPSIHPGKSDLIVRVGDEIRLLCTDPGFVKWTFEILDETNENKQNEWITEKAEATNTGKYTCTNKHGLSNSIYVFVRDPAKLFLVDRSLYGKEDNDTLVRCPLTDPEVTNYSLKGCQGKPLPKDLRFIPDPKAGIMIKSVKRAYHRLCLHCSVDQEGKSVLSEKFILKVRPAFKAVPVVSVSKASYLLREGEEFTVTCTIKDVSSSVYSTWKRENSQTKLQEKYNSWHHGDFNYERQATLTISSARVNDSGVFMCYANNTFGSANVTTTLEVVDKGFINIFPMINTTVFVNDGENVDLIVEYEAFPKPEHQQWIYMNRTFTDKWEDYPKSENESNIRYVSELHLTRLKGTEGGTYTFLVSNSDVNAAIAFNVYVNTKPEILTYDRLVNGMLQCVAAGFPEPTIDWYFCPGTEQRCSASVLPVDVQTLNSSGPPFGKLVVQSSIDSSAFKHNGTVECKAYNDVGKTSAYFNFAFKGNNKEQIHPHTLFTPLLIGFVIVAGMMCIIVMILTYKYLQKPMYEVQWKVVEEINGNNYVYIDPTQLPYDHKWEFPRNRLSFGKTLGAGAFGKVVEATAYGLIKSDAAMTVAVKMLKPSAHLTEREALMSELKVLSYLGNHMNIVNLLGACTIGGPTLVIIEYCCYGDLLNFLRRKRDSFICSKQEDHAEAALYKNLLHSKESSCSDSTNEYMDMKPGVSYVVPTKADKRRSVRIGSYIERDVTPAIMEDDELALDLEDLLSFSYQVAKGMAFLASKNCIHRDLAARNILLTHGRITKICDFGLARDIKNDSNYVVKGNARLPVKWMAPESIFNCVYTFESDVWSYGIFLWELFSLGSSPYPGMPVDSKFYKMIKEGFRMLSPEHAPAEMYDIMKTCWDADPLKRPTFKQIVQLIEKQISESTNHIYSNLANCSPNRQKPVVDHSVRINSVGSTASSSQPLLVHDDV
Sequence of Mast/stem cell growth factor receptor Kit (Homo sapiens), P10721 [V559D,T670I] (P10721 whole entry V559D/T670I, the tested form may be a part): as the sequence (P10721 whole entry) above, with V559D, T670I counted along it
Sequence of Mast/stem cell growth factor receptor Kit (Homo sapiens), P10721 [V559D,V654A] (P10721 whole entry V559D/V654A, the tested form may be a part): as the sequence (P10721 whole entry) above, with V559D, V654A counted along it
Sequence of Macrophage colony-stimulating factor 1 receptor (Homo sapiens) (P07333 whole entry, the tested form may be a part): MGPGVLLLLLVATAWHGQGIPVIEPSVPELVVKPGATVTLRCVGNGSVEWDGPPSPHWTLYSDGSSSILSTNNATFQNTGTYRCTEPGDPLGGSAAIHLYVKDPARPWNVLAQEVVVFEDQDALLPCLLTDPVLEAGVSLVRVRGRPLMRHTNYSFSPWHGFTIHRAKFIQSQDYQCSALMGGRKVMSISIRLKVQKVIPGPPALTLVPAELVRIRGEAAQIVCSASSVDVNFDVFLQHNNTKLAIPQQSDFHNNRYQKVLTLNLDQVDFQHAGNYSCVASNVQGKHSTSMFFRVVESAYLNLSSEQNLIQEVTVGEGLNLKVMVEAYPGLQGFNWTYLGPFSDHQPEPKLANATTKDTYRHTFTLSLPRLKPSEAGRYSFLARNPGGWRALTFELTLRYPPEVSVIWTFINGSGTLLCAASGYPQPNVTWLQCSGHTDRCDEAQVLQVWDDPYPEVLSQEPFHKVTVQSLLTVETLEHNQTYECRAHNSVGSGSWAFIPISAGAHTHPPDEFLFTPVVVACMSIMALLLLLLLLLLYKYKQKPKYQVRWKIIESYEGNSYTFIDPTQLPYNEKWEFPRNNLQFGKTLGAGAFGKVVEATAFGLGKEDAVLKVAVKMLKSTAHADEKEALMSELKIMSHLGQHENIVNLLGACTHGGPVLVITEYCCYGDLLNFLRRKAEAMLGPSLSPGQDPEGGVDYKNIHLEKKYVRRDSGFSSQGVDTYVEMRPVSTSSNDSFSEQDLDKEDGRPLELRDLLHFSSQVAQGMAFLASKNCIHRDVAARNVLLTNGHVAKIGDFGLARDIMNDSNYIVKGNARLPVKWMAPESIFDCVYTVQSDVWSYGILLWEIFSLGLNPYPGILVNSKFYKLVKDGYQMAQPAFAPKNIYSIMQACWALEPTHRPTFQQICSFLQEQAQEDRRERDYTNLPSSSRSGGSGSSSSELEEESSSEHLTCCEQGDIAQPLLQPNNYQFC

CCC(=O)NCC1CCN(c2ccc(NC(=O)Nc3cccc(Oc4ccnc5cc(OC)c(OC)cc45)c3)cc2C(F)(F)F)CC1
solubility [1]: 35 µM (≈ 22.8 µg/mL) | EC50 [2]: < 100 nM | GI50 [3]: 360 nM | TGI (BaF3 [4]): Active | GI50 [5]: 4 nM | Activity [6]: 0.05% | GI50 [7]: 120 nM | inhibition [8]: Active | EC50 [9]: < 100 nM | MRT inf [10]: 46.8 min | GI50 [11]: 73 nM | Activity (BaF3 [12]): Active | inhibition in vivo at 50 mg/kg/day (BaF3 [13]): 37.1% | Activity [14]: Non-Toxic | Activity [15]: 0.85% | GI50 [16]: 57 nM | Activity [17]: 0.35% | Activity (Homo sapiens): Active
